PP5 inh: PP5 (human) phosphatase inhibition. P53041. purified PP5c, OMFP substrate fluorescence. inhibition, % at 6.7 µM. actives 0.18% (n = 320,000). AID 1987;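 active = inhibition above the campaign's mean inhibition across all tested compounds plus 3 SD, cut at about 9.5% in these data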;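 note: 0% = DMSO only and 100% = 100 µM cantharidin control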
HCV NS3 hel inh: HCV NS3 helicase inhibition; actives 0.56% (n = 290,000); NS3 helicase DNA unwinding, Cy5 molecular beacon fluorescence; inhibition, % at 10.9 µM;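 active = inhibition above the mean of all tested compounds plus 3 SD, set per campaign, cut at about 35% in these data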;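 note: 0% = DMSO wells and 100% = thioflavine S control wells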
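Material: hepatitis C virus NS3 helicase domain fragment enzyme; measured by: Cy5 fluorescence, 0 and 60 min reads; control set: DMSO and thioflavine S; incubation: 60 min unwinding reaction at 25 °C after ATP addition; read-out basis: % inhibition from 60/0 min fluorescence ratio, DMSO 0%, thioflavine S 100%; repeats: singlicate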
FID counter: fluorescent intercalator displacement, NS3 helicase counter-screen | DNA fluorescent intercalator displacement, fluorescence | inhibition, % at 7.9 µM | actives 0.17% (n = 290,000) | AID 1845; in the data active = inhibition above about 37%;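 note: 0% = vehicle and 100% = reference compound; higher means more ethidium bromide displaced from hairpin DNA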
PP1 inh: PP1-alpha (human) inhibition in PP5 counter-screen | P62136 | purified PP1alpha, OMFP fluorescence | inhibition, % at 6.7 µM | actives 0.9% (n = 320,000);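 active = inhibition above the mean inhibition of all tested compounds plus 3 SD, computed separately for each screening campaign, cut at about 15% in these data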
Target sequence (P62136 whole entry, looked up): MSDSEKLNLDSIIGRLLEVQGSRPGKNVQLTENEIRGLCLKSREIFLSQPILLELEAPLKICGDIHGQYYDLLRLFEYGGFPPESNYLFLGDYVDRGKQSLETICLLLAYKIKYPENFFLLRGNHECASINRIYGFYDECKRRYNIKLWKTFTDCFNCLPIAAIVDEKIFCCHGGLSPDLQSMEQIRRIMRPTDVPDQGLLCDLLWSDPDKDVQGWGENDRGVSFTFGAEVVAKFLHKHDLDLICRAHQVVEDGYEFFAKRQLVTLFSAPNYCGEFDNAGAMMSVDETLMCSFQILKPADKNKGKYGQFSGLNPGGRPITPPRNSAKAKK
HIF act: HIF pathway transcriptional activation | activation, % at 7.5 µM (by protocol) | actives 0.32% (n = 300,000) | U2OS HRE-luciferase reporter, luminescence; normalized: DMSO 0%, desferrioxamine 100%;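 active = mean activation of at least 10% of the iron chelator positive control signal, with at least half of replicates also reaching 10%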
PP1 confirm: confirmation of human PP1 phosphatase inhibitors. shares compounds with PP1 inh. purified PP1alpha, OMFP substrate fluorescence. inhibition, % at 6.7 µM. actives 52% (n = 1,900);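 active = mean PP1 inhibition above a set limit taken from the earlier primary screen, cut at about 15% in these data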
PP5 inh counter: counter-screen for PP1 inhibitors: human PP5 phosphatase inhibition; shares compounds with PP1 inh; purified PP5c, OMFP fluorescence; inhibition, % at 6.7 µM; actives 4% (n = 1,900);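 active = mean PP5 inhibition over triplicate wells above about 9.5% taken from the earlier PP1 screen, limit read from the data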
Starred values were filed as active, the others as inactive; x = no result shown. Rows were chosen to be rich in hits. Some 1.9% of all compounds tested hit in one or more screens of this group.

SMILES	PP5 inh	HCV NS3 hel inh	FID counter	PP1 inh	HIF act	PP1 confirm	PP5 inh counter
O=C(CSc1nc2ccccc2c2nc3ccccc3n12)NCc1ccco1	1	-6	-13	31*	2	20*	0
C#CCOCCOCCOCCNc1nc(N2CCN(C(=O)CCCCCCCCCCNC(=O)[C@H]([C@@H](C)CC)n3cc(CCCCN=C(N)N)nn3)CC2)nc(N2CCN(C(=O)CCCCCCCCCCNC(=O)[C@H](CCCCN)n3cc(C)nn3)CC2)n1	6	x	x	70*	x	57*	2
O=C(Nc1cccc(S(=O)(=O)N2CCOCC2)c1)C1CCN(S(=O)(=O)c2ccccc2)CC1	-3	x	x	-4	x	x	x
c1ccc(-c2nc3cc4ccccc4cc3[nH]2)nc1	2	2	0	30*	-4	20*	4
Cc1ccccc1CCN(C(=O)Cn1nnc2ccccc21)C(C(=O)NCC1CCCO1)c1nc2ccccc2n1C (stereo not given)	1	8	-2	18*	0	36*	-3
COc1ccccc1NC(=O)Nc1nc(CC(=O)Nc2ccc(F)cc2)cs1	4	x	x	-2	0	x	x
COc1c(OC)c(O)c2c(=O)c(O)c(-c3ccccc3)oc2c1OC	1	2	-7	18*	0	30*	-4
C/C=C/C=C\C(=O)Nc1cccc(C2=NOC3(C2)C[C@H](C(N)=O)N(C(=O)CC#N)C3)c1 (stereo not given in full)	2	x	x	19*	2	1	-3
COc1ccc(NC(=O)CSc2nnc(Cn3cnc4ccccc43)n2C)cc1	0	0	-8	-1	-1	x	x
COc1ccc(NC(=O)c2ccc(CNc3c(NC4CCCCC4)c(=O)c3=O)cc2)c(OC)c1	1	4	-5	21*	0	19*	-1
O=C(CN1C(=O)NC2(CCc3ccccc32)C1=O)Nc1cc(C(F)(F)F)ccc1N1CCOCC1 (stereo not given)	2	x	x	1	1	x	x
CCC1Oc2ccccc2N(CC(=O)NC2CCCC2)C1=O (stereo not given)	2	2	-5	-1	1	x	x
Cc1ccc(CN2CCN(/N=C/c3cc(Br)ccc3O)CC2)cc1	3	-5	1	35*	0	-4	-7
O=C(c1cccc(Br)c1)N1CCN(c2cnn(-c3ccccc3)c(=O)c2Cl)CC1	1	-8	-28	-2	0	x	x
